Reference: ChEMBL document CHEMBL5126677, “Covalent Modification of the JH2 Domain of Janus Kinase 2” (ACS Med Chem Lett, 2022)

How the values were obtained:
[1] = target: T1, Tyrosine-protein kinase JAK2 (Homo sapiens, UniProt O60674); test: Binding affinity to wild type JAK2 JH2 (unknown origin) expressed in baculovirus infected Sf9 insect cells incubated for 30 mins by competitive fluorescence polarization assay
In short: (§1)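 JAK2 JH2 domain Kd from a competitive fluorescence polarization tracer-displacement assay, with readings after 30 min and after 20 h incubation. The negative control was tracer in buffer. The positive control used enough protein to bind all tracer, at the same protein concentration used across the assays.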

[2] = target: T1, Tyrosine-protein kinase JAK2; test: Binding affinity to wild type JAK2 JH2 (unknown origin) expressed in baculovirus infected Sf9 insect cells incubated for 20 hrs by competitive fluorescence polarization assay; in short: as §1
[3] = species: Homo sapiens; test: Selectivity ratio of Kd for wild type JAK2 JH2 (unknown origin) expressed in baculovirus infected Sf9 insect cells incubated for 30 mins to Kd for wild type JAK2 JH2 (unknown origin) expressed in baculovirus infected Sf9 insect cells incubated for 20 hrs
[4] = species: Homo sapiens; test: Selectivity ratio of Kd for wild type JAK2 JH1 (unknown origin) expressed in baculovirus infected Sf9 insect cells incubated for 30 mins to Kd for wild type JAK2 JH2 (unknown origin) expressed in baculovirus infected Sf9 insect cells incubated for 30 mins
In short: (§2)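 Selectivity is the ratio of JH1 Kd to JH2 Kd, both from the same competitive fluorescence polarization assay. JH2 Kd was taken at the 30 min or 20 h incubation. Controls were tracer in buffer (negative) and saturating protein at the common protein concentration (positive).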

[5] = species: Homo sapiens; test: Selectivity ratio of Kd for wild type JAK2 JH1 (unknown origin) expressed in baculovirus infected Sf9 insect cells incubated for 30 mins to Kd for wild type JAK2 JH2 (unknown origin) expressed in baculovirus infected Sf9 insect cells incubated for 20 hrs; in short: as §2
[6] = target: T1, Tyrosine-protein kinase JAK2; test: Binding affinity to wild type JAK2 JH1 (unknown origin) expressed in baculovirus infected Sf9 insect cells incubated for 30 mins by competitive fluorescence polarization assay

T1 sequence (O60674 whole entry, the tested form may be a part): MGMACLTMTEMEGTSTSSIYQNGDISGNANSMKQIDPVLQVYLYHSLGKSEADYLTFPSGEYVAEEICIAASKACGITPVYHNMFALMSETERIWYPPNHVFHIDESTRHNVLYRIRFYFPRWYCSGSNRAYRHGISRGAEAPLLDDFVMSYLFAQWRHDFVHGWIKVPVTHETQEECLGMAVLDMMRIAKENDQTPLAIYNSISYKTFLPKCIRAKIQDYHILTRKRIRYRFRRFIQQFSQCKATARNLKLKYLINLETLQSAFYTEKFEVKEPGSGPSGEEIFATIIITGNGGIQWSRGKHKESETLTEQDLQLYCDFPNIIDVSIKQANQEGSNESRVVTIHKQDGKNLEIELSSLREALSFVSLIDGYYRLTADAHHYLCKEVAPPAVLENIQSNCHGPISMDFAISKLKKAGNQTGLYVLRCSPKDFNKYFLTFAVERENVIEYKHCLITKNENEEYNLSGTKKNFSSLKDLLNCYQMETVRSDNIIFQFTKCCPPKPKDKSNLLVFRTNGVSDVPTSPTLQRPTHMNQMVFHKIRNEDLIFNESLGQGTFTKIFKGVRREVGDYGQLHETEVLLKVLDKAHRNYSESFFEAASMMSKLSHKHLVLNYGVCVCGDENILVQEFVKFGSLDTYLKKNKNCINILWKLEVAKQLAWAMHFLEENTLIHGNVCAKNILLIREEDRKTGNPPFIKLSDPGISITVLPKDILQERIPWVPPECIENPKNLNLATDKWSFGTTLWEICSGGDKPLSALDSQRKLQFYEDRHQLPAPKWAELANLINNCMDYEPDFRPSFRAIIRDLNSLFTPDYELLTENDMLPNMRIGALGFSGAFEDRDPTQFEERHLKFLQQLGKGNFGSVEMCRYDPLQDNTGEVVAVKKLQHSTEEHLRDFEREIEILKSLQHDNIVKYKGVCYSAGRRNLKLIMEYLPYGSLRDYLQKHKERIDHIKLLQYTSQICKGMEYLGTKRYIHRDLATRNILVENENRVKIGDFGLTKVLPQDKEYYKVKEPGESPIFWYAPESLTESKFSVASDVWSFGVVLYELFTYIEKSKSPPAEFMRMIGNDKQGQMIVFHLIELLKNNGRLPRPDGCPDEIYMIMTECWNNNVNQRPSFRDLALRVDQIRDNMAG

Row | SMILES | Kd [1] | Kd [2] | Kd [6] | Selectivity ratio [3] | Selectivity ratio [4] | Selectivity ratio [5]
1 | C=CC(=O)NCCc1ccc(F)c(C(=O)n2nc(Nc3ccc(C(=O)NC)cc3)nc2N)c1F | 556 nM | 110 nM | 1280 nM | 5.1 | 2.3 | 11.6
2 | CNC(=O)c1ccc(Nc2nc(N)n(C(=O)c3c(F)cccc3F)n2)cc1 | 171 nM | 263 nM | – | 0.65 | – | –
3 | C=CC(=O)NCCOc1ccc(F)c(C(=O)n2nc(Nc3ccc(C(=O)NC)cc3)nc2N)c1F | 617 nM | 154 nM | 4370 nM | 4 | 7.1 | 28.4

Further molecules by falling Kd [1], results first:

Row | Kd [1] | Kd [2] | Kd [6] | SMILES | Selectivity ratio [3] | Selectivity ratio [4] | Selectivity ratio [5]
4 | 1250 nM | 800 nM | – | C=CC(=O)NCc1ccc(F)c(C(=O)n2nc(Nc3ccc(C(=O)NC)cc3)nc2N)c1F | 1.6 | – | –
5 | 578 nM | 565 nM | – | C/C=C/C(=O)NCCc1ccc(F)c(C(=O)n2nc(Nc3ccc(C(=O)NC)cc3)nc2N)c1F | 1 | – | –
6 | 242 nM | 75 nM | 830 nM | C=CC(=O)NCCc1cc(F)c(C(=O)n2nc(Nc3ccc(C(=O)NC)cc3)nc2N)c(F)c1 | 3.2 | 3.4 | 11.1
